Reference: publication PMC4944921 (Drug Design, Development and Therapy, 2016)

How the values were obtained:
[1] = test system: TJ proteins (occludin, claudin-1, F-actin) in Calu-3 cells; experiment: Immunofluorescence microscopy of tight junction proteins in Calu-3 cells; format: cell-based, human; details: 3 hours treatment, vs control group
How it was run: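 Calu-3 monolayers on collagen-coated 0.4 μm PET Transwell membranes were exposed to test compounds in medium for 3 h. Cells were fixed in cold 4% paraformaldehyde for 30 min and blocked with goat serum for 1 h. Anti-occludin or anti-claudin-1 (1:100, 4°C overnight) was detected with TRITC anti-rabbit or FITC anti-mouse IgG. F-actin was stained with phalloidin (1:150, RT, 30 min) and nuclei with DAPI. Relative AOD = (IntDen/Area) as % of control; three experiments; Dunnett test.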

Calu-3 cells [2] = experiment: MTT cytotoxicity assay in Calu-3 cells; format: cell-based, human; details: comparison of the three compounds
How it was run: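 Calu-3 cells were seeded at 1×10^5 cells/mL in 96-well plates and grown for 48 h at 37°C in 5% CO2. They were then exposed to test compounds at various concentrations for 48 h. MTT (5 mg/mL stock in PBS) was added for 4 h at 37°C, formazan was dissolved in DMSO, and A490 was read. Viability (%) = (Asample−Ablank)/(Acontrol−Ablank)×100, from the mean of five measurements.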

[3] = Puerarin bidirectional transport across Calu-3 cell monolayers; format: in vitro ADME, human; details: human
How it was run: (§1)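 Calu-3 cells (passages 5–10) were grown on collagen-coated PET Transwells, switched to air-interface culture from day 5 and used once TEER exceeded 500 Ω cm2. Monolayers were HBSS-washed and equilibrated for 30 min at 37°C. Drug was placed apically (A→B) or basolaterally (B→A), with shaking at 37°C. Receiver samples were taken at 30–180 min for HPLC-UV at 250 nm (C18; methanol:1% acetate 37:63). Papp was normalised to donor concentration and membrane area; ER = Papp(B→A)/Papp(A→B); n=3.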

Calu-3 cell monolayer = experiment: as above; format: in vitro ADME, human
How it was run: as §1

Calu-3 cells [4] = experiment: TEER change of Calu-3 monolayers after exposure to compounds; format: cell-based, human; details: A→B and B→A, 30-180 minutes, vs control group
How it was run: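 Monolayers with TEER above 500 Ω cm2 received drug solution on the apical side (HBSS basolateral) or on the basolateral side (HBSS apical). Untreated monolayers served as control. TEER was read with chopstick electrodes and an epithelial volt–ohm meter at 30, 60, 90, 120, 150 and 180 min. Values are expressed relative to pre-experiment TEER (100%) and compared with control by one-way ANOVA and Dunnett test (P<0.05); three experiments, mean ± SD.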

[5] = cited from earlier work
[6] = test system: abdominal skin of Rana catesbeiana; details: menthol 5 mg/mL with puerarin, compared with puerarin alone group; cited from earlier work

C[C@@]12C[C@@]3(O)O[C@@H](O1)[C@]1(COC(=O)c4ccccc4)[C@H]3C[C@@]12O[C@@H]1O[C@H](CO)[C@@H](O)[C@H](O)[C@H]1O [paeoniflorin]
relative AOD of occludin, claudin-1, and F-actin [1]: did not significantly differ

O=c1c(-c2ccc(O)cc2)coc2c([C@@H]3O[C@H](CO)[C@@H](O)[C@H](O)[C@H]3O)c(O)ccc12 [puerarin]
relative toxicity to Calu-3 cells (Calu-3 cells [2]): safer and less irritating than paeoniflorin
Papp at 180 min [3]: < 1.5 ×10⁻⁶ cm/s
efflux ratio at 180 min, 30 μg/mL ([3]; ER (B→A/A→B), puerarin 30 μg/mL alone): 0.963 ± 0.065
efflux ratio at 180 min, 60 μg/mL ([3]; ER (B→A/A→B), puerarin 60 μg/mL alone): 1.01 ± 0.032
Papp A→B at 180 min, 30 μg/mL ([3]; Papp (A→B), puerarin 30 μg/mL alone): 1.22 ± 0.027 ×10⁻⁶ cm/s
Papp A→B at 180 min, 60 μg/mL ([3]; Papp (A→B), puerarin 60 μg/mL + menthol 15 μg/mL): 1.28 ± 0.084 ×10⁻⁶ cm/s
Papp A→B at 180 min, 60 μg/mL ([3]; Papp (A→B), puerarin 60 μg/mL + menthol 30 μg/mL): 1.64 ± 0.058 ×10⁻⁶ cm/s
Papp A→B at 180 min, 60 μg/mL ([3]; Papp (A→B), puerarin 60 μg/mL + menthol 60 μg/mL): 1.79 ± 0.087 ×10⁻⁶ cm/s
Papp A→B at 180 min, 60 μg/mL ([3]; Papp (A→B), puerarin 60 μg/mL + paeoniflorin 12 μg/mL): 1.24 ± 0.027 ×10⁻⁶ cm/s
Papp A→B at 180 min, 60 μg/mL ([3]; Papp (A→B), puerarin 60 μg/mL + paeoniflorin 12 μg/mL + menthol 15 μg/mL): 1.3 ± 0.15 ×10⁻⁶ cm/s
Papp A→B at 180 min, 60 μg/mL ([3]; Papp (A→B), puerarin 60 μg/mL + paeoniflorin 24 μg/mL): 1.23 ± 0.054 ×10⁻⁶ cm/s
Papp A→B at 180 min, 60 μg/mL ([3]; Papp (A→B), puerarin 60 μg/mL + paeoniflorin 24 μg/mL + menthol 30 μg/mL): 1.56 ± 0.143 ×10⁻⁶ cm/s
Papp A→B at 180 min, 60 μg/mL ([3]; Papp (A→B), puerarin 60 μg/mL + paeoniflorin 48 μg/mL): 1.23 ± 0.025 ×10⁻⁶ cm/s
Papp A→B at 180 min, 60 μg/mL ([3]; Papp (A→B), puerarin 60 μg/mL + paeoniflorin 48 μg/mL + menthol 60 μg/mL): 1.96 ± 0.067 ×10⁻⁶ cm/s
Papp A→B at 180 min, 60 μg/mL ([3]; Papp (A→B), puerarin 60 μg/mL alone): 1.23 ± 0.039 ×10⁻⁶ cm/s
Papp A→B at 180 min, 120 μg/mL ([3]; Papp (A→B), puerarin 120 μg/mL alone): 1.24 ± 0.053 ×10⁻⁶ cm/s
Papp A→B at 180 min ([3]; Papp (A→B), puerarin alone, span over 30, 60 and 120 μg/mL): 1.22 to 1.24 ×10⁻⁶ cm/s
Papp B→A at 180 min, 30 μg/mL ([3]; Papp (B→A), puerarin 30 μg/mL alone): 1.17 ± 0.053 ×10⁻⁶ cm/s
Papp B→A at 180 min, 60 μg/mL ([3]; Papp (B→A), puerarin 60 μg/mL + menthol 15 μg/mL): 1.36 ± 0.083 ×10⁻⁶ cm/s
Papp B→A at 180 min, 60 μg/mL ([3]; Papp (B→A), puerarin 60 μg/mL + menthol 30 μg/mL): 1.8 ± 0.111 ×10⁻⁶ cm/s
Papp B→A at 180 min, 60 μg/mL ([3]; Papp (B→A), puerarin 60 μg/mL + menthol 60 μg/mL): 2.07 ± 0.151 ×10⁻⁶ cm/s
Papp B→A at 180 min, 60 μg/mL ([3]; Papp (B→A), puerarin 60 μg/mL + paeoniflorin 12 μg/mL): 1.24 ± 0.037 ×10⁻⁶ cm/s
Papp B→A at 180 min, 60 μg/mL ([3]; Papp (B→A), puerarin 60 μg/mL + paeoniflorin 12 μg/mL + menthol 15 μg/mL): 1.29 ± 0.067 ×10⁻⁶ cm/s
Papp B→A at 180 min, 60 μg/mL ([3]; Papp (B→A), puerarin 60 μg/mL + paeoniflorin 24 μg/mL): 1.25 ± 0.032 ×10⁻⁶ cm/s
Papp B→A at 180 min, 60 μg/mL ([3]; Papp (B→A), puerarin 60 μg/mL + paeoniflorin 24 μg/mL + menthol 30 μg/mL): 1.91 ± 0.254 ×10⁻⁶ cm/s
Papp B→A at 180 min, 60 μg/mL ([3]; Papp (B→A), puerarin 60 μg/mL + paeoniflorin 48 μg/mL): 1.29 ± 0.035 ×10⁻⁶ cm/s
Papp B→A at 180 min, 60 μg/mL ([3]; Papp (B→A), puerarin 60 μg/mL + paeoniflorin 48 μg/mL + menthol 60 μg/mL): 2.14 ± 0.13 ×10⁻⁶ cm/s
Papp B→A at 180 min, 60 μg/mL ([3]; Papp (B→A), puerarin 60 μg/mL alone): 1.24 ± 0.055 ×10⁻⁶ cm/s
Papp B→A at 180 min, 120 μg/mL ([3]; Papp (B→A), puerarin 120 μg/mL alone): 1.27 ± 0.104 ×10⁻⁶ cm/s
Papp B→A at 180 min ([3]; Papp (B→A), puerarin alone, span over 30, 60 and 120 μg/mL): 1.17 to 1.27 ×10⁻⁶ cm/s
efflux ratio at 180 min ([3]; efflux ratio (ER), puerarin alone, each concentration 30, 60, 120 μg/mL): < 1.5
ER (B→A/A→B) (Calu-3 cell monolayer; puerarin 60 μg/mL + menthol 15 μg/mL): 1.065±0.116
ER (B→A/A→B) (Calu-3 cell monolayer; puerarin 60 μg/mL + menthol 30 μg/mL): 1.100±0.060
ER (B→A/A→B) (Calu-3 cell monolayer; puerarin 60 μg/mL + menthol 60 μg/mL): 1.157±0.088
ER (B→A/A→B) (Calu-3 cell monolayer; puerarin 60 μg/mL + paeoniflorin 12 μg/mL): 1.002±0.039
ER (B→A/A→B) (Calu-3 cell monolayer; puerarin 60 μg/mL + paeoniflorin 12 μg/mL + menthol 15 μg/mL): 0.999±0.150
ER (B→A/A→B) (Calu-3 cell monolayer; puerarin 60 μg/mL + paeoniflorin 24 μg/mL): 1.018±0.065
ER (B→A/A→B) (Calu-3 cell monolayer; puerarin 60 μg/mL + paeoniflorin 24 μg/mL + menthol 30 μg/mL): 1.228±0.157
ER (B→A/A→B) (Calu-3 cell monolayer; puerarin 60 μg/mL + paeoniflorin 48 μg/mL): 1.049±0.027
ER (B→A/A→B) (Calu-3 cell monolayer; puerarin 60 μg/mL + paeoniflorin 48 μg/mL + menthol 60 μg/mL): 1.091±0.048
ER (B→A/A→B) (Calu-3 cell monolayer; puerarin 120 μg/mL alone): 1.023±0.070
efflux ratio (ER) (Calu-3 cell monolayer; puerarin alone, each concentration 30, 60, 120 μg/mL): ~ 1
trend of TEER change (Calu-3 cells [4]): no difference from the control group
relative AOD of occludin, claudin-1, and F-actin [1]: did not significantly differ
AUC0−∞ (plasma) ([5]; Tongqiaosanyu, caudal vein injection, rats): 787.99±70.44 mg⋅min⋅L^−1
AUC0–∞ (plasma) ([5]; Tongqiaosanyu, nasal administration, rats): 376.56±93.93 mg⋅min⋅L^−1
brain drug targeting index ([5]; intranasal administration): 2.70
brain targeting coefficient (Re) ([5]; intranasal administration): 132.25%
absolute bioavailability ([5]; nasal administration): 47.78%

CC1CCC(C(C)C)C(O)C1 (centres unmarked) [menthol]
relative toxicity to Calu-3 cells (Calu-3 cells [2]): most toxic
relative AOD of occludin, claudin-1, and F-actin [1]: decreased significantly
Papp value of puerarin [6]: significantly higher
